Measured values taken from ChEMBL document CHEMBL5724801, “EUbOPEN Chemogenomics Library - Multiplex” (2024).
Where “and” joins values, the source holds several entries; their conditions need not be identical. Equal values may be shown once.

System: U2OS
Assay: Multiplex assay against U2OS
Format: toxicity, cell-based
Settings: human
Outline: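 Four dyes were applied at seeding to live cells: Hoechst33342, BioTracker Green Microtubule Cytoskeleton Dye, MitoTracker Red and Annexin V Alexa Fluor 680. Imaging after compound addition used a CQ1 microscope at 37°C and 5% CO2. CellPathfinder machine-learning gating then sorted cells into Hoechst high-intensity objects or normal cells, normal cells into healthy, pyknosed or fragmented nuclei, and pyknosed cells into mitotic or apoptotic, with tubulin, mitochondrial-mass and membrane-permeability phenotypes given as per cents of healthy-nucleus cells.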

[1] = 12 h, 1 µM, compound concentration 1 uM
[2] = 12 h, 10 µM, compound concentration 10 uM
[3] = 24 h, 1 µM, compound concentration 1 uM
[4] = 24 h, 10 µM, compound concentration 10 uM
[5] = 48 h, 1 µM, compound concentration 1 uM
[6] = 48 h, 10 µM, compound concentration 10 uM

SMILES: CCOC(=O)c1c(/C(C#N)=C\N)c2ccc(Cl)c(Cl)c2n1C
- Population Apoptotic (%) [1]: 47.83% and 43.48%
- Population Fragmented Nuclei (%) [1]: 0.85% and 4.7%
- Population Healthy Nuclei (%) [1]: 89.38% and 79.87%
- Population Hoechst High Intensity Objects (%) [1]: 0%
- Population Membrane Permeable-Phenotype (%) [1]: 1.19% and 0.84%
- Population Mitochondria Different-Phenotype (%) [1]: 0% and 5.88%
- Population Mitotic Cells (%) [1]: 52.17% and 56.52%
- Population Normal (%) [1]: 100%
- Population Pyknosed Nuclei (%) [1]: 9.77% and 15.44%
- Population Tubulin-Different-Phenotype (%) [1]: 0.95% and 0.84%
- Population Apoptotic (%) [2]: 43.9% and 26.67%
- Population Healthy Nuclei (%) [2]: 86.92% and 80.49%
- Population Hoechst High Intensity Objects (%) [2]: 0%
- Population Membrane Permeable-Phenotype (%) [2]: 0% and 3.64%
- Population Mitochondria Different-Phenotype (%) [2]: 0% and 2.42%
- Population Mitotic Cells (%) [2]: 56.1% and 73.33%
- Population Normal (%) [2]: 100%
- Population Pyknosed Nuclei (%) [2]: 11.17% and 7.32%
- Population Tubulin-Different-Phenotype (%) [2]: 0.31% and 0%
- Total Cell Count [2]: 367 and 205
- Population Apoptotic (%) [3]: 38.46% and 52.38%
- Population Fragmented Nuclei (%) [3]: 0.82% and 3.3%
- Population Healthy Nuclei (%) [3]: 90.7% and 85.16%
- Population Hoechst High Intensity Objects (%) [3]: 0%
- Population Membrane Permeable-Phenotype (%) [3]: 0.9% and 3.87%
- Population Mitochondria Different-Phenotype (%) [3]: 0% and 2.58%
- Population Mitotic Cells (%) [3]: 61.54% and 47.62%
- Population Normal (%) [3]: 100%
- Population Pyknosed Nuclei (%) [3]: 8.48% and 11.54%
- Population Tubulin-Different-Phenotype (%) [3]: 1.62% and 1.29%
- Population Apoptotic (%) [4]: 49.09% and 33.33%
- Population Fragmented Nuclei (%) [4]: 1.8% and 9.69%
- Population Healthy Nuclei (%) [4]: 87.17% and 84.5%
- Population Hoechst High Intensity Objects (%) [4]: 0%
- Population Membrane Permeable-Phenotype (%) [4]: 0.46% and 1.38%
- Population Mitochondria Different-Phenotype (%) [4]: 0% and 1.38%
- Population Mitotic Cells (%) [4]: 50.91% and 66.67%
- Population Normal (%) [4]: 100%
- Population Pyknosed Nuclei (%) [4]: 11.02% and 5.81%
- Population Tubulin-Different-Phenotype (%) [4]: 0.92% and 0.46%
- Total Cell Count [4]: 499 and 258
- Population Apoptotic (%) [5]: 46.46% and 70.83%
- Population Fragmented Nuclei (%) [5]: 2.55% and 2.93%
- Population Healthy Nuclei (%) [5]: 88.73% and 89.25%
- Population Hoechst High Intensity Objects (%) [5]: 0%
- Population Membrane Permeable-Phenotype (%) [5]: 0.6% and 3.28%
- Population Mitochondria Different-Phenotype (%) [5]: 0% and 2.55%
- Population Mitotic Cells (%) [5]: 53.54% and 29.17%
- Population Normal (%) [5]: 100%
- Population Pyknosed Nuclei (%) [5]: 8.71% and 7.82%
- Population Tubulin-Different-Phenotype (%) [5]: 0.4% and 1.82%
- Population Apoptotic (%) [6]: 37.84% and 47.83%
- Population Fragmented Nuclei (%) [6]: 3.52% and 4.86%
- Population Healthy Nuclei (%) [6]: 85.01% and 83.38%
- Population Hoechst High Intensity Objects (%) [6]: 0%
- Population Membrane Permeable-Phenotype (%) [6]: 1.09% and 0.92%
- Population Mitochondria Different-Phenotype (%) [6]: 0% and 1.84%
- Population Mitotic Cells (%) [6]: 62.16% and 52.17%
- Population Normal (%) [6]: 100%
- Population Pyknosed Nuclei (%) [6]: 11.48% and 11.76%
- Population Tubulin-Different-Phenotype (%) [6]: 1.09% and 0%
- Total Cell Count [6]: 967 and 391
